Test results from ChEMBL document CHEMBL1126616, “1,2-Cyclomethylenecarboxylic monoamide hydroxamic derivatives. A novel class of non-amino acid angiotensin converting enzyme inhibitors” (J Med Chem, 1993).

T1: Angiotensin-converting enzyme (Rattus norvegicus, UniProt P47820)
T1 sequence (P47820 whole entry): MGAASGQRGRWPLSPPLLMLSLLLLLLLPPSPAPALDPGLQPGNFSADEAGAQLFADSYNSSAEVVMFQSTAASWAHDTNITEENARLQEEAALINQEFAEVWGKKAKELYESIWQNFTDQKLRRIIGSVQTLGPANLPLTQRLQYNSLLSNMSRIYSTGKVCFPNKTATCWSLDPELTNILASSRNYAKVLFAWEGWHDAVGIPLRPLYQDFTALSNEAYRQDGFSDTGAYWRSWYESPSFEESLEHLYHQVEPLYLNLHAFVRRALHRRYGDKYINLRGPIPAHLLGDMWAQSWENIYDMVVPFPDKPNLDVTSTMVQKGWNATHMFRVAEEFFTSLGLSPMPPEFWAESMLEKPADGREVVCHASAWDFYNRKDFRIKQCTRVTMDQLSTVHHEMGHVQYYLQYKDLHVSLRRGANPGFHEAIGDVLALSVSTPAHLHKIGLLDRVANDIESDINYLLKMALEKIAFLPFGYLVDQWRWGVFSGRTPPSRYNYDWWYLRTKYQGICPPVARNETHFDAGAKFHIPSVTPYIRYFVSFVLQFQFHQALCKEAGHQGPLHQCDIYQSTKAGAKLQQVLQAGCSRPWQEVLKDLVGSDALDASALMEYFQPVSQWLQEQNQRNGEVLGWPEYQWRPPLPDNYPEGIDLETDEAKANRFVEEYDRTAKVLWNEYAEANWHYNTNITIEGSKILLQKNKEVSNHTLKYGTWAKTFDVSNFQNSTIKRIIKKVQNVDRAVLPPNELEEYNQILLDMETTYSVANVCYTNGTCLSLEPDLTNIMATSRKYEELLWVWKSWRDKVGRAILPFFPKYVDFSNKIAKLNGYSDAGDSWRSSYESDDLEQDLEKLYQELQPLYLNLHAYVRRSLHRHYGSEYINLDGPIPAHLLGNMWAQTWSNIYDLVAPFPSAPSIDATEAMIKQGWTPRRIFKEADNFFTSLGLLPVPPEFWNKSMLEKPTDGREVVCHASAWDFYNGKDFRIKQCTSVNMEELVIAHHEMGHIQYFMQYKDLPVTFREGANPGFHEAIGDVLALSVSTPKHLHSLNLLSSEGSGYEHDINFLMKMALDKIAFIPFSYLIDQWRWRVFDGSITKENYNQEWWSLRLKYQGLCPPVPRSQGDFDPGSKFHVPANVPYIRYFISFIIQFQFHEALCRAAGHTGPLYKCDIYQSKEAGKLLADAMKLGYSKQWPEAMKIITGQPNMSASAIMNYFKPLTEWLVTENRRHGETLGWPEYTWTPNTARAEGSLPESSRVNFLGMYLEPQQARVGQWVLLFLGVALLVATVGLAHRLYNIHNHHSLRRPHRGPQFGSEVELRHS

B1: Angiotensin-converting enzyme (Rattus norvegicus), P47820 (protein)
chain: T1 sequence (P47820 whole entry)

Substrate: CN(CC(=O)NO)C(=O)C1CCCCC1C(=O)O
Assay: Michaelis-Menten's constant for the hydrolysis of hippuryl-glycyl-glycine by rat serum ACE at the concentration of 3 nM
Settings: not given
How it was run: (§1)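 For rat serum ACE kinetics, the dependence of hippurylglycylglycine hydrolysis rate on substrate concentration was measured at increasing inhibitor concentrations. Apparent Km and Vmax were derived for each inhibitor level.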

| Molecule | Km [mM] |
| --- | --- |
| B1 | 43 |

Substrate: CN(CC(=O)NO)C(=O)C1CCCCC1C(=O)O
Assay: Michaelis-Menten's constant for the hydrolysis of hippuryl-glycyl-glycine by rat serum ACE
Type: cell-free
Settings: not given
How it was run: as §1

| Molecule | Km [mM] |
| --- | --- |
| B1 | 21 |

Substrate: CN(CC(=O)NO)C(=O)C1CCCCC1C(=O)O
Assay: Michaelis-Menten's constant for the hydrolysis of hippuryl-glycyl-glycine by rat serum ACE at the concentration of 12 nM
Type: cell-free
Settings: not given
How it was run: as §1

| Molecule | Km [mM] |
| --- | --- |
| B1 | 129 |

Species on record: Rattus norvegicus
Assay: Maximum rate for the hydrolysis of hippuryl-glycyl-glycine by rat serum ACE at the concentration of 6 nM (mean +/- SEM)
Type: ADME
Settings: 0.006 µM
How it was run: as §1

| Vmax [uM min-1 ml-1] | Molecule |
| --- | --- |
| 1.16 | CN(CC(=O)NO)C(=O)C1CCCCC1C(=O)O (stereo in doubt; 21a) |

Species on record: Rattus norvegicus
Assay: Maximum rate for the hydrolysis of hippuryl-glycyl-glycine by rat serum ACE
Type: ADME
Settings: not given
How it was run: as §1

| Vmax [uM min-1 ml-1] | Molecule |
| --- | --- |
| 1.31 | CN(CC(=O)NO)C(=O)C1CCCCC1C(=O)O (stereo in doubt; 21a) |

Molecular target: T1, Angiotensin-converting enzyme
Assay: In vitro inhibitory activity against rat serum angiotensin I converting enzyme using hippuryl-glycyl-glycine as substrate
Type: cell-free
Settings: not given

| IC50 [nM] | Molecule |
| --- | --- |
| > 150000 | CCN(CC(=O)O)C(=O)C1CCCC1C(=O)O (cis isomer) |
| 1800 | CN(CC(=O)NO)C(=O)C1CCCCC1C(=O)O (stereo in doubt; 21b) |
| > 150000 | O=C(CNC(=O)C1CCCCC1C(=O)O)NOCc1ccccc1 (cis isomer) |
| > 150000 | O=C(O)C1CCCCC1C(=O)NCCS (trans isomer) |
| > 150000 | CN(CC(=O)O)C(=O)C1CCCCC1C(=O)O (cis isomer) |
| 600 | CC(CC(=O)NO)C(=O)N1CCC[C@H]1C(=O)O (stereo partly specified) |
| 97000 | CCN(CC(=O)O)C(=O)C1CCCCC1C(=O)O (stereo in doubt; 7e) |
| 10000 | O=C(O)C1CCCCC1C(=O)NCCS (stereo in doubt; 8b) |
| 11000 | O=C(O)C1CCCC1C(=O)NCCS (stereo unspecified) |
| > 150000 | O=C(CNC(=O)C1CCCCC1C(=O)O)NOCc1ccccc1 (stereo in doubt; 9b) |
| 1500 | O=C(CNC(=O)C1CCCCC1C(=O)O)NO (trans isomer) |
| 1400 | O=C(O)C1CCCCC1C(=O)CCS (stereo unspecified) |
| > 150000 | O=C(O)CNC(=O)C1CCCCC1C(=O)O (stereo unspecified) |
| 18 | CCN(CC(=O)NO)C(=O)C1CCCCC1C(=O)O (stereo in doubt; 10g) |
| 7 | CN(CC(=O)NO)C(=O)C1CCCCC1C(=O)O (stereo in doubt; 21a) |
| 624000 | O=C(O)CCC(=O)N1CCCC1C(=O)O (stereo unspecified) |
| > 150000 | CN(CC(=O)NOCc1ccccc1)C(=O)C1CCCCC1C(=O)O (stereo in doubt; 9e) |
| > 150000 | CCCN(CC(=O)O)C(=O)C1CCCCC1C(=O)O (stereo unspecified) |
| 57 | CCN(CC(=O)NO)C(=O)C1CCCCC1C(=O)O (cis isomer) |

| IC50 [nM] | Molecule |
| --- | --- |
| 23500 | CN(CC(=O)NO)C(=O)C1CCCCC1C(=O)O (stereo in doubt; 16a) |
| > 150000 | CCN(CC(=O)NOCc1ccccc1)C(=O)C1CCCCC1C(=O)O (trans isomer) |
| 14 | CCN(CC(=O)NO)C(=O)C1CCCCC1C(=O)O (trans isomer) |
| 1400 | CN(CC(=O)NO)C(=O)C1CCCC1C(=O)O (stereo unspecified) |
| 12 | CN(CC(=O)NO)C(=O)C1CCCCC1C(=O)O (cis isomer) |
| 2900 | CCN(CC(=O)NO)C(=O)C1CCCCC1C(=O)O (stereo in doubt; 21d) |
| > 150000 | CCN(CC(=O)NOCc1ccccc1)C(=O)C1CCCCC1C(=O)O (cis isomer) |
| 2900 | CCN(CC(=O)NO)C(=O)C1CCCCC1C(=O)O (stereo in doubt; 16c) |
| 24 | CN(CC(=O)NO)C(=O)C1CCCCC1C(=O)O (stereo in doubt; 16b) |
| > 150000 | CN(CC(=O)NOCc1ccccc1)C(=O)C1CCCCC1C(=O)O (cis isomer) |
| 150 | CCCN(CC(=O)NO)C(=O)C1CCCCC1C(=O)O (trans isomer) |
| 28 | CCN(CC(=O)NO)C(=O)C1CCCCC1C(=O)O (stereo in doubt; 21c) |
| 75000 | CCN(CC(=O)O)C(=O)C1CCCCC1C(=O)O (stereo in doubt; 7d) |
| > 150000 | CN(CC(=O)NOCc1ccccc1)C(=O)C1CCCC1C(=O)O (stereo unspecified) |
| 400 | CCCN(CC(=O)NO)C(=O)C1CCCCC1C(=O)O (cis isomer) |
| 45 | CN(CC(=O)NO)C(=O)C1CCCCC1C(=O)O (trans isomer) |
| 3000 | O=C(CNC(=O)C1CCCCC1C(=O)O)NO (cis isomer) |
| 1700 | O=C(O)C1CCCCC1C(=O)CCS (trans isomer) |
| 500 | CC(C)N(CC(=O)NO)C(=O)C1CCCCC1C(=O)O (trans isomer) |

Species on record: Rattus norvegicus
Assay: Maximum rate for the hydrolysis of hippuryl-glycyl-glycine by rat serum ACE at the concentration of 3 nM
Type: ADME
Settings: 0.003 µM
How it was run: as §1

| Vmax [uM min-1 ml-1] | Molecule |
| --- | --- |
| 1.25 | CN(CC(=O)NO)C(=O)C1CCCCC1C(=O)O (stereo in doubt; 21a) |

Species on record: Rattus norvegicus
Assay: Maximum rate for the hydrolysis of hippuryl-glycyl-glycine by rat serum ACE at the concentration of 12 nM
Type: ADME
Settings: 0.012 µM
How it was run: as §1

| Vmax [uM min-1 ml-1] | Molecule |
| --- | --- |
| 1.36 | CN(CC(=O)NO)C(=O)C1CCCCC1C(=O)O (stereo in doubt; 21a) |

Substrate: CN(CC(=O)NO)C(=O)C1CCCCC1C(=O)O
Assay: Michaelis-Menten's constant for the hydrolysis of hippuryl-glycyl-glycine by rat serum Angiotensin I Converting Enzyme at the concentration of 6 nM
Type: cell-free
Settings: not given
How it was run: as §1

| Molecule | Km [mM] |
| --- | --- |
| B1 | 62 |
